Experimental data reported in article PMC3832139 (Cancer chemotherapy and pharmacology, 2013).
Read-outs that look alike come from different tables or passages of the source.

How the values were obtained:
MM.1R cells [1] = assay: MTT cytotoxicity assay; format: cell-based, human
RPMI 8226 cells = assay: MTT cytotoxicity assay; format: cell-based; settings: Homo sapiens, RPMI-8226, 48 h, read-out: IC50 (cytotoxicity, MTT)
[2] = system: phospho-AKT in CD138+ MM cells; assay: Phospho-AKT flow cytometry of patient bone marrow CD138+ MM cells; format: in vivo, human; settings: patient 002 CD138+ cells before dosing, 10 μM ex vivo, 30 minutes
MM.1S and MM.1R cells = assay: Western blot of signaling pathways; format: cell-based, human; settings: for phospho-p70 S6 kinase: MM.1R cells, data not shown; for phosphorylation of AKT, MDM2, and ERK: MM.1S and MM.1R cells, 10 μM
[3] = Prodrug cleavage and preclinical pharmacokinetics; format: in vitro ADME
p110β = settings: cited from earlier work
p110γ = settings: cited from earlier work
p110δ = settings: cited from earlier work
MM.1S cells [4] = assay: MTT cytotoxicity assay; settings: read-out: IC50 (cytotoxicity, MTT)
[5] = Pharmacokinetics in MM patients, Phase I study of SF1126; settings: MM patients given SF1126 infusion, dose levels 90–570 mg/m^2
MM.1S cells [6] = assay: Cleaved caspase-3 immunocytochemistry; format: cell-based, human; settings: for cells positive for cleaved caspase-3: one hour, non-treated 5.9%
MM.1R cells [7] = assay: Cleaved caspase-3 immunocytochemistry; format: cell-based, human
MM.1R xenografts [8] = format: in vivo, mouse
MM.1R xenografts [9] = assay: Immunohistochemistry of MM.1R tumors; format: in vivo, mouse; settings: 50 mg/kg s.c. 3 times weekly
Summary of the method: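 Mice bearing s.c. MM.1R flank xenografts (randomized at 100–125 mm³) got test compound 50 mg/kg s.c. or acidified sterile water vehicle, 3 times weekly for 3 weeks. Frozen 4 μm tumor sections were stained with rat anti-mouse CD31; paraffin 5 μm sections were stained overnight with anti-PCNA (PC10). HRP streptavidin-biotin, hematoxylin counterstain, mouse IgG negative control. PCNA labeling index: % positive nuclei over 500 cells, ten 40x fields; SD, n=8.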

HIF-1α in MM.1R cells = assay: Hypoxic HIF-1α stabilization, Western blot; format: cell-based, human; settings: 1% oxygen, 4 hours
[10] = system: HIF-1α in RPMI 8226 cells; assay: Hypoxic HIF-1α stabilization, Western blot; format: cell-based, human; settings: RPMI 8226, 1% oxygen, 4 hours, 20 and 40 μM
[11] = human, in vivo
[12] = relapsed or refractory MM patients, Phase I
[13] = cited from earlier work

## O=c1cc(N2CCOCC2)oc2c(-c3ccccc3)cccc12 [LY294002]
MM.1R cells [1]; Homo sapiens, 48 h, read-out: IC50 (cytotoxicity, MTT)
  IC50: […]
RPMI 8226 cells
  IC50: 5.83 µM
[2]
  endogenous downstream AKT phosphorylation, ex vivo treatment: did not suppress
MM.1S and MM.1R cells
  phospho-p70 S6 kinase: decreased
  phosphorylation of AKT, MDM2, and ERK: significantly decreased
[3]
  plasma half-life: does not have a measurable plasma half-life
p110β
  IC50: […]
p110γ
  IC50: […]
p110δ
  IC50: […]
Solubility
  solubility: only soluble in 100% DMSO
MM.1S cells [4]; Homo sapiens, MM1.S, 48 h
  IC50: 7.17 µM
[5]
  t1/2 of active SF1126 hydrolysis product: […]

## N=C(N)NCCC[C@H](NC(=O)CCC(=O)OC[N+]1(c2cc(=O)c3cccc(-c4ccccc4)c3o2)CCOCC1)C(=O)NCC(=O)N[C@@H](CC(=O)O)C(=O)N[C@@H](CO)C(=O)[O-] [SF1126]
MM.1R cells [1]; read-out: IC50 (cytotoxicity, MTT), 48 hours, sigmoidal dose-response fit
  IC50: 11.7 µM
MM.1S cells [6]; 5 μM
  increase in cleaved caspase-3 over non-treated cells: 1.4 fold
  cells positive for cleaved caspase-3: 8.3%
MM.1S cells [6]; 50 μM
  increase in cleaved caspase-3 over non-treated cells: 1.9 fold
  cells positive for cleaved caspase-3: 11.4%
MM.1R cells [7]; 5 μM
  increase in caspase 3 cleavage: 3 fold
MM.1R cells [7]; 50 μM
  increase in caspase 3 cleavage: 2.7 fold
MM.1R xenografts [8]; 50 mg/kg s.c. 3 times weekly for 3 weeks, by 34 days
  mean tumor volume relative to controls (fold less): approximately eightfold
MM.1R xenografts [8]; mouse, in vivo
  untoward effects in mice: No untoward effects
MM.1R xenografts [9]; controls 25%, n=8, p<0.02
  PCNA-positive proliferating cells (labeling index): 7%
MM.1R xenografts [9]; n=8, p<0.007
  CD31 microvessel density: striking decrease
MM.1S and MM.1R cells
  expression of survivin: not affected
  phospho-p70 S6 kinase: decreased
  phosphorylation of AKT, MDM2, and ERK: significantly decreased
HIF-1α in MM.1R cells
  HIF-1α accumulation under hypoxic conditions: blocked
[10]
  HIF-1α expression under hypoxic conditions: abrogated
[11]
  clearance of SF1126: rapidly cleared post-infusion
[12]
  effect on disease progression: did not appear to modify disease progression
MM.1S cells [4]; MM.1S, 48 hours, sigmoidal dose-response fit
  IC50: 8.89 µM

## RADS [SF1326]
[13]
  rate of cleavage to SF1101: same rate as SF1126
